From ChEMBL document CHEMBL1212693, “Dorsomorphin inhibits BMP signals required for embryogenesis and iron metabolism” (Nat Chem Biol, 2008)
The source made the active and inactive calls. The calls are words filed in the database; no cut-off is given here.

Assays:
Mus musculus [1] = test: Inhibition of iron-dextran conjugate-induced Smad-5 phosphorylation in C57BL/6 mouse at 23 ug/g, iv after 1 hr; type: functional, organism-based
Danio rerio [2] = test: Inhibition of iron-dextran conjugate-induced Smad-8 phosphorylation in zebrafish at 23 ug/g, iv after 1 hr relative to control; type: functional
Danio rerio [3] = test: Inhibition of iron-dextran conjugate-induced hepcidin mRNA expression in zebrafish at 23 ug/g, ip by qRT-PCR analysis; type: functional, organism-based
Method in brief: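 Adult zebrafish under tricaine were injected intraperitoneally with 10 µl iron-dextran (100 mg ml−1) plus compound (23 µg g−1) or DMSO vehicle; controls received dextran. Livers were taken 3 h later and RNA was extracted with Trizol. Hepcidin mRNA was measured by qRT-PCR and normalised to liver fatty acid binding protein mRNA, with n = 4 per group.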

Mus musculus [4] = test: Inhibition of iron-dextran conjugate-induced hepcidin mRNA expression in C57BL/6 mouse at 10 mg/kg, iv after 6 hrs by qRT-PCR analysis; type: functional, organism-based; parameters: dose 10 mg/kg
Danio rerio [5] = organism: Danio rerio; test: Inhibition of BMPR1 in zebrafish assessed as increase in myod expression at 10 uM treated at 12 hrs post-fertilization measured at 48 hrs
Mus musculus [6] = organism: Mus musculus; test: Inhibition of BMPR1-mediated Smad-1 phosphorylation in BMP4-stimulated mouse PASMC at 100 to 200 ng/ml treated 30 mins before BMP4 challenge measured after 30 mins by immunoblot analysis
Method in brief: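 Mouse PASMCs were serum-reduced 24 h in 0.5% FCS RPMI, pretreated 30 min with noggin or vehicle, then given BMP4 for 30 min. Lysates in SDS buffer were immunoblotted for phospho-SMAD1/5/8 and phospho-MAPK p38, and signals were quantitated by phosphorimager.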

Mus musculus [7] = organism: Mus musculus; test: Inhibition of BMPR1-mediated Smad-8 phosphorylation in BMP7-stimulated mouse PASMC at 4 uM treated 30 mins before BMP7 challenge measured after 30 mins by immunoblot analysis
Method in brief: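 Wild-type mouse PASMCs were kept in RPMI with 0.5% FCS for 24 h. They were preincubated with compound or vehicle for 30 min, then stimulated for 30 min with recombinant BMP2, BMP4, BMP6 or BMP7 at 10 ng ml−1. Lysates in SDS buffer were immunoblotted with anti-phospho-SMAD1/5/8. Total SMAD1 and α-tubulin served as loading controls, and bands were quantified by phosphorimager.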

Mus musculus [8] = organism: Mus musculus; test: Inhibition of BMPR1-mediated Smad-5 phosphorylation in BMP6-stimulated mouse BMPR2 deficient PASMC at 4 uM treated 30 mins before BMP6 challenge measured after 30 mins by immunoblot analysis
Mus musculus [9] = organism: Mus musculus; test: Inhibition of ALK3-mediated Smad-1 phosphorylation in BMPR2 deficient mouse PASMC at 10 uM by immunoblot analysis
Method in brief: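 BMPR-II–deficient mouse PASMCs (RPMI, 10% FBS) transiently transfected with constitutively active ALK2, ALK3 or ALK6 cDNA, or plasmid-only control. Incubated with or without compound (10 µM). Extracts lysed in SDS buffer, run on SDS-PAGE and immunoblotted for phospho-SMAD1/5/8; quantitated by phosphorimager.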

Mus musculus [10] = organism: Mus musculus; test: Inhibition of ALK6-mediated Id1 promoter activity in BMPR2 deficient mouse PASMC at 10 uM by immunoblot analysis
Method in brief: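 BMPR-II–deficient mouse PASMCs at 50% confluence co-transfected with Id1 promoter firefly luciferase (BRE-Luc, 0.3 µg), caALK2, caALK3 or caALK6 (0.6 µg), and pRL-TK Renilla (0.2 µg). Compound (4–10 µM) or vehicle added 1 h after transfection. Activity read as firefly/Renilla ratio by dual luciferase assay; n = 3, mean ± s.d.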

C2C12 = test: Inhibition of BMPR1-mediated osteoblast differentiation in BMP6-stimulated mouse C2C12 cells assessed as decrease in alkaline phosphatase level at 4 uM by spectrophotometry; type: cell-based
Method in brief: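 C2C12 cells were seeded at 2,000 per well in DMEM with 2% FBS and treated in quadruplicate with BMP4 or BMP6 plus compound or vehicle. After 5 d, cells were lysed in TBS with 1% Triton X-100. Lysates were incubated 1 h with p-nitrophenylphosphate and alkaline phosphatase was read as absorbance at 405 nm. Cell count was measured by CyQuant in parallel wells.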

HepG2 = test: Inhibition of BMPR1-mediated hepcidin mRNA expression in BMP2-stimulated human HepG2 cells at 10 uM treated 30 mins before BMP2 challenge measured after 16 hrs by qRT-PCR analysis; type: cell-based
Hep 3B2 = test: Inhibition of hepcidin mRNA expression in human Hep3B cells at 4 uM […] by qRT-PCR analysis; type: functional; conditions: 0.5 h
Danio rerio [11] = organism: Danio rerio; test: Inhibition of BMPR1 in zebrafish assessed as penetrance of mild embryonic axis dorsalization at 10 uM treated at 2 to 6 hrs post-fertilization measured at 48 hrs; parameters: scale not given: the % may be the effect or the level left
Method in brief: (§1)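 Compound added at the stated times and concentrations. Gross morphology scored visually at up to 48 h.p.f. for dorsalization of the embryonic axis.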

Danio rerio [12] = organism: Danio rerio; test: Inhibition of BMPR1 in zebrafish assessed as penetrance of moderate embryonic axis dorsalization at 10 uM treated at 2 to 6 hrs post-fertilization measured at 48 hrs; parameters: scale not given: the % may be the effect or the level left; method in brief: as §1
Danio rerio [13] = organism: Danio rerio; test: Inhibition of BMPR1 in zebrafish assessed as penetrance of moderate embryonic axis dorsalization at 10 uM treated at 4 to 8 hrs post-fertilization measured at 48 hrs; parameters: scale not given: the % may be the effect or the level left; method in brief: as §1
Danio rerio [14] = organism: Danio rerio; test: Inhibition of BMPR1 in zebrafish assessed as penetrance of mild embryonic axis dorsalization at 0.5 uM treated at 3 hrs post-fertilization measured at 48 hrs; parameters: scale not given: the % may be the effect or the level left; method in brief: as §1
Danio rerio [15] = organism: Danio rerio; test: Inhibition of BMPR1 in zebrafish assessed as penetrance of normal embryonic axis dorsalization at 2 uM treated at 3 hrs post-fertilization measured at 48 hrs; parameters: scale not given: the % may be the effect or the level left
Danio rerio [16] = organism: Danio rerio; test: Inhibition of BMPR1 in zebrafish assessed as penetrance of moderate embryonic axis dorsalization at 2 uM treated at 3 hrs post-fertilization measured at 48 hrs; parameters: scale not given: the % may be the effect or the level left
Danio rerio [17] = organism: Danio rerio; test: Inhibition of BMPR1 in zebrafish assessed as penetrance of moderate embryonic axis dorsalization at 10 uM treated at 3 hrs post-fertilization measured at 48 hrs; parameters: scale not given: the % may be the effect or the level left; method in brief: as §1
[18] = target: Vascular endothelial growth factor receptor 2 (Danio rerio) (UniProt Q5GIT4); test: Inhibition of KDR in zebrafish assessed as embryonic axis dorsalization at 10 uM treated occasionally at 6 to 8 hrs post-fertilization measured at 48 hrs
Method in brief: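 Newly fertilised WT zebrafish eggs were arrayed in triplicate in E3 buffer and kept at 28.5 °C. Compound (10 µM) was added at 6–8 h.p.f. Gross morphology was inspected visually for dorsalisation or ventralisation of the embryonic axis, with photographs at 36–48 h.p.f.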

Danio rerio [19] = organism: Danio rerio; test: Inhibition of BMPR1 in zebrafish assessed as penetrance of mild embryonic axis dorsalization at 10 uM treated continuously from 2 hrs post-fertilization measured after 48 hrs; parameters: scale not given: the % may be the effect or the level left; method in brief: as §1
Danio rerio [20] = organism: Danio rerio; test: Inhibition of BMPR1 in zebrafish assessed as penetrance of normal embryonic axis dorsalization at 10 uM treated at 2 to 4 hrs post-fertilization measured at 48 hrs; parameters: scale not given: the % may be the effect or the level left
Danio rerio [21] = organism: Danio rerio; test: Inhibition of BMPR1 in zebrafish assessed as penetrance of mild embryonic axis dorsalization at 10 uM treated at 2 to 4 hrs post-fertilization measured at 48 hrs; parameters: scale not given: the % may be the effect or the level left; method in brief: as §1

Chain of Vascular endothelial growth factor receptor 2 (Danio rerio) (Q5GIT4 whole entry): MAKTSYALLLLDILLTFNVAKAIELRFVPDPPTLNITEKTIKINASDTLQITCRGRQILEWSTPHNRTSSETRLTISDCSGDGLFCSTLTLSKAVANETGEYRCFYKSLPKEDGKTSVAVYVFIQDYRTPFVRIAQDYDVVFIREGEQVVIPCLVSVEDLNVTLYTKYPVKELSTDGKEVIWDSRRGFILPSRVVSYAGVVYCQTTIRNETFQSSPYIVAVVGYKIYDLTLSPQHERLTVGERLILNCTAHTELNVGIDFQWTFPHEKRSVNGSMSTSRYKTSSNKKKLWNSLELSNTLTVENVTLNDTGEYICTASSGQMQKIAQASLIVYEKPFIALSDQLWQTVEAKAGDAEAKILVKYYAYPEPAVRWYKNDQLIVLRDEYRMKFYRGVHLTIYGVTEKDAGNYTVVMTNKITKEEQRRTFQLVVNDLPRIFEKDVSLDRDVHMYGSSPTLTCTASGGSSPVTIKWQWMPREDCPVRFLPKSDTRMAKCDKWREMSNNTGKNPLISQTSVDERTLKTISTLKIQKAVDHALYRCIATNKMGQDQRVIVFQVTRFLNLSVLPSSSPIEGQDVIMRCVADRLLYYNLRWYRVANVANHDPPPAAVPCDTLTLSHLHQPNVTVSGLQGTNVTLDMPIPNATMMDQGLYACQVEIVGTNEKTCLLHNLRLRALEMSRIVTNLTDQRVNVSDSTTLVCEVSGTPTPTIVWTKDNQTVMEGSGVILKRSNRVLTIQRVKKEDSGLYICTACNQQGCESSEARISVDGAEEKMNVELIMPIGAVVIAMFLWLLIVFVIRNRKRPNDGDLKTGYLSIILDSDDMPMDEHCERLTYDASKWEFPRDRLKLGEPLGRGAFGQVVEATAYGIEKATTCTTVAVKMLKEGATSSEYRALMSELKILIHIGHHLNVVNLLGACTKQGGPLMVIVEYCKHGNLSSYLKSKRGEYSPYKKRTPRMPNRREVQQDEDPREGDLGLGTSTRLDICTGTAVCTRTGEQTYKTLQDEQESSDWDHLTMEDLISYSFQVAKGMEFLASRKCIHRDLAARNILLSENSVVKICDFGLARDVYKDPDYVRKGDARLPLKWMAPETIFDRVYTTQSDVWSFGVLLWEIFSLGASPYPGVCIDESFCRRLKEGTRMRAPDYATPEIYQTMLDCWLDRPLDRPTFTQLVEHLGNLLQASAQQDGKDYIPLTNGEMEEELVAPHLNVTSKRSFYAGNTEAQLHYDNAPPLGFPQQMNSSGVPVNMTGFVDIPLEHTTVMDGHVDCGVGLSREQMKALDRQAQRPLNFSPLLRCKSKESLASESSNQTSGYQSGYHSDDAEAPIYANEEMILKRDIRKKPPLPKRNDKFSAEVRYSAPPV

`c1cc(-c2cnn3cc(-c4ccc(OCCN5CCCCC5)cc4)cnc23)ccn1` [DORSOMORPHIN] was tested, and the inhibition (Mus musculus [1]) was “Active”, the “fold change (FC)” value (Danio rerio [2]) was 3 and the inhibition (Danio rerio [3]) was “Active”. The inhibition (Mus musculus [4]) was “Active”, the Activity (Danio rerio [5]) was “Active” and the inhibition (Mus musculus [6]) was “Active”. For the same molecule, the inhibition (Mus musculus [7]) was “Active”, the inhibition (Mus musculus [8]) was “Active” and the inhibition (Mus musculus [9]) was “Active”. The inhibition (Mus musculus [10]) was “Dose-dependent effect”, the inhibition (C2C12) was “Active” and the inhibition (HepG2) was “Active”. For the same molecule, the inhibition at 4 µM (Hep 3B2) was 27%, the Activity (Danio rerio [11]) was 17% and the Activity (Danio rerio [12]) was 44%. It also gave an Activity (Danio rerio [13]) of 35%, an Activity (Danio rerio [14]) of 0% and an Activity (Danio rerio [15]) of 100%. The Activity (Danio rerio [16]) was 0%, the Activity (Danio rerio [17]) was 98% and the inhibition [18] was “inactive”. It also gave an Activity (Danio rerio [19]) of 0%, an Activity (Danio rerio [20]) of 0% and an Activity (Danio rerio [21]) of 10%.
